# Assay outcomes as filed in PubChem.
# RGS4 pot: RGS4 potentiators or activators, primary screen, cell-based, HEK293 M3R inducible RGS4, calcium flux | carbachol calcium flux Fluo4; hits give low values | B-score at 10 µM | 0.92% of 310,000 active | AID 463111, 2010;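 active means B-score of the integrated calcium signal more than 4 SD below the library mean, with starting fluorescence not abnormally high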;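 further: negative B-score means reduced calcium response which marks RGS4 activation or potentiation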
#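 test system = HEK293 cells with stable M3R and inducible RGS4 | schedule = recording 10 s baseline at 1 Hz, 100 s post-agonist | technique = Fluo4-AM (2 µM) calcium-flux fluorescence, kinetic read | measure = Agonist-evoked peak-minus-minimum fluorescence over baseline, integrated ratio, B score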
# RGS4 block: RGS4 inhibitors, primary screen, cell-based, HEK293 M3R inducible RGS4, calcium flux | 0.45% of 310,000 active | B-score at 10 µM | Regulator of G-protein signaling 4 (Homo sapiens), P49798 | AID 463165, 2010 | Fluo-4 calcium flux; hits give high values; triggered by carbachol at its EC20;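 active means B-score, a plate-corrected calcium signal, over three deviations above library mean, with baseline fluorescence within five deviations of library mean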;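 further: RGS4 expression induced by doxycycline in cells with stable M3 receptor; B-score is computed from the integrated fluorescence ratio over baseline after carbachol; higher B-score means a larger calcium signal and so more RGS4 inhibition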
# Target sequence (P49798 whole entry, looked up): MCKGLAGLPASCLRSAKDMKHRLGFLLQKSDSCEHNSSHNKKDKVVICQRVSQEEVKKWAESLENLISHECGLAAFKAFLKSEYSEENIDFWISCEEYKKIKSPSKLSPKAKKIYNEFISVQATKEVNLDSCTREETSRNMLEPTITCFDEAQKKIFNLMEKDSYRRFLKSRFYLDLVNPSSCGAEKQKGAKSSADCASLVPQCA
# MrgX1 antag: antagonists of human MrgX1 receptor, primary screen, HEK293 cells, Fluo-4 calcium flux. 1.3% of 310,000 active. Mas-related G-protein coupled receptor member X1 (Homo sapiens), Q96LB2. BAM8-22 antagonism; hits give low values. B-score at 10 µM. AID 588676, 2011;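 active means calcium-response B-score plate-corrected more than 3 library SD below zero, starting fluorescence within 5 deviations, no agonist response on first addition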;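 further: peak minus trough fluorescence over baseline after final BAM8-22 challenge near maximal dose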
# Target sequence (Q96LB2 whole entry, looked up): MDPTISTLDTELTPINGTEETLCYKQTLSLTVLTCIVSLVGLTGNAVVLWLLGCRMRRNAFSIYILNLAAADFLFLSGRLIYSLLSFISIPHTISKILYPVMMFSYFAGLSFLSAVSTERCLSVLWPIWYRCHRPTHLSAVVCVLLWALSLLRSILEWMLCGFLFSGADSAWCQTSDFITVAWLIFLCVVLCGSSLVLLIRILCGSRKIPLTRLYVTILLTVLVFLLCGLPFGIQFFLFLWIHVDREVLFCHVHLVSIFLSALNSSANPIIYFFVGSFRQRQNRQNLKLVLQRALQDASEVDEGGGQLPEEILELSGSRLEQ
# MrgX1 allo act: positive allosteric modulators of MrgX1, primary screen, HEK293 cells, Fluo-4 calcium flux. 0.63% of 310,000 active. B-score at 10 µM. Mas-related G-protein coupled receptor member X1 (Homo sapiens), Q96LB2. FDSS; hits give high values;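 active means plate-corrected calcium response at least 3 library SD above typical, normal starting fluorescence, not activating the receptor alone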;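 further: compound read alongside a low EC10 to EC30 dose of BAM8-22 agonist; peak minus trough fluorescence over baseline measured at the second addition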
# MrgX1 agonist: agonists of human MrgX1 receptor, primary screen, HEK293 cells, Fluo-4 calcium flux. Mas-related G-protein coupled receptor member X1 (Homo sapiens), Q96LB2. Fluo-4 calcium fluorescence, agonist mode; hits give high values. B-score at 10 µM. 0.44% of 310,000 active;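 active means calcium response B-score plate-corrected fluorescence ratio at least 3 library SD, with starting fluorescence B-score inside 5 SD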
#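 Material – MrgX1-expressing HEK293 cells · Input – 15,000 cells seeded per well · Dosing – compound as first of three additions · Times – overnight seeding, then 1 h dark dye loading · Measured by – kinetic Fluo-4 NW fluorescence of intracellular calcium · Read-out – B-scored fluorescence response ratio · Benchmarks – positive and negative control wells on each plate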
# MrgX1 antag conf: MrgX1 receptor antagonists, duplicate retest, confirmation, HEK293 cells, Fluo-4 calcium flux; shares compounds with MrgX1 antag; BAM8-22 calcium flux; hits give low values; remaining BAM8-22 calcium response % of control (hits give low values), % at 10 µM; 19% of 2,300 active;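 active means remaining agonist calcium response no higher than 100% minus 3 SD of agonist-only control wells, with starting fluorescence near control levels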;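 further: agonist BAM8-22 given at a near maximal EC90 to ECmax level; peak minus minimum fluorescence divided by baseline after agonist addition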
# HEK293 Ca flux: nonspecific calcium signal in parental HEK293, confirmation, counter-screen for MrgX1 antagonist project, parental HEK293 cells, Fluo-4 calcium flux; shares compounds with MrgX1 antag; Fluo-4 calcium fluorescence, FDSS; fluorescence ratio F(max-min)/F0 at 10 µM; 2% of 4,000 active; AID 624111, 2012;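 active means duplicate-averaged calcium fluorescence ratio at least three times the standard deviation of buffer wells, a nonspecific response in parental cells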
# HEK293 Ca counter: calcium response in parental HEK293 cells, primary screen, counter-screen for MrgX1 allosteric activator project, cell-based, Fluo-4 calcium flux, duplicate | shares compounds with MrgX1 antag | Fluo-4 fluorescence ratio; hits give high values | fluorescence ratio F(max-min)/F0 at 10 µM | 0.4% of 4,000 active;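 active means calcium fluorescence ratio, averaged over duplicates, at least 3 SD of the buffer-well ratio, meaning a nonspecific response in receptor-free cells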;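 further: untransfected parental HEK293 lacking MrgX1 used as counterscreen for MrgX1 allosteric activators; fluorescence change taken during the second addition on a kinetic imager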
# HEK293 Ca cntr2: calcium response in parental HEK293 cells, primary screen, counter-screen for MrgX1 agonist project, cell-based, Fluo-4 calcium flux, duplicate, agonist mode; shares compounds with MrgX1 antag; Fluo-4 calcium fluorescence (FDSS); hits give high values; fluorescence ratio F(max-min)/F0 at 10 µM; 8.7% of 4,000 active; AID 624115, 2012;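 active means calcium fluorescence ratio at least three times the spread of buffer wells, meaning a non-specific response in parental cells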
# A number is an active result; i = inactive; nt = no result shown. Sampled rows, rich in hits. Any-hit rate of the full collection: about 3.5%.
SMILES,RGS4 pot,RGS4 block,MrgX1 antag,MrgX1 allo act,MrgX1 agonist,MrgX1 antag conf,HEK293 Ca flux,HEK293 Ca counter,HEK293 Ca cntr2
CC(C)N(C(=O)N1CCN(c2ccnc3cc(Cl)ccc23)CC1)C(C)C,i,i,nt,nt,nt,nt,nt,nt,nt
CCCCN1CC[C@H]2C=CC[C@@H](C(=O)NCCc3ccccc3)[C@H]2C1=O,i,i,-6.1,i,i,i,i,i,i
O=[N+]([O-])c1ccc(-c2nc3ccc([N+](=O)[O-])cc3[nH]2)cc1,i,i,-10.5,i,i,i,i,i,i
O=C(CN(C(=O)CNC(=O)c1ccco1)c1ccc(F)cc1)NC1CCCC1,i,i,i,i,i,nt,nt,nt,nt
Cn1c(SCC(=O)Nc2ccc3c(c2)OCCO3)nnc1-c1ccco1,i,i,-4.85,i,i,i,i,i,i
N#Cc1sc2nc(-c3ccccc3)cc(-c3ccco3)c2c1N,i,i,-10.2,i,i,i,i,i,i
CCc1ccc(C(C(=O)NC2CCCC2)N(Cc2cccnc2)C(=O)c2csnn2)cc1 (stereo not drawn),i,i,i,i,i,nt,nt,nt,nt
CCn1c(/C=C/c2c(C)[nH]c3ccccc23)nc2ccccc2c1=O,i,i,-5.28,i,i,i,i,i,i
C=CCOc1c(Cl)cc(C(=S)N2CCCC2)cc1OCC,i,i,-6.9,i,i,i,i,i,i
CC(=O)Nc1ccccc1Nc1nc(NCCO)nc(N2CCCC2)n1,i,i,-8.3,i,i,i,i,i,i
O=C1N=C(c2ccccc2)C(c2ccccc2)N1 (stereo not drawn),i,i,-7.3,i,i,i,i,i,i
COc1cc(C(=O)O)c2c(c1C)OC(=O)c1c(C)cc(O)c(C=O)c1O2,i,i,i,i,i,nt,nt,nt,nt
Cc1nn(C)c(C(=O)N/N=C/c2ccc(-c3ccccc3)cc2)c1Cl,i,i,-10,i,i,i,i,i,i
Oc1c(Br)cc(Br)cc1C=Nc1cccc2ncccc12,i,i,-7.06,i,i,82.6%,i,i,i
O=C(NNC(=S)NC(=O)c1ccc(Br)cc1)c1ccc([N+](=O)[O-])cc1,i,i,i,i,i,nt,nt,nt,nt
Cc1ccc(NC(=O)C2C3C=CC4(O3)C2C(=O)N(CCCN2CCCC(C)C2)C4C(=O)NC2CCCCC2)cc1 (stereo not drawn),i,i,i,i,i,nt,nt,nt,nt
N#Cc1ccccc1S(=O)(=O)N1CCN(CC(=O)NC(=O)NC2CCCCC2)CC1,i,i,-6.3,i,i,i,i,i,i
O=C(NCCc1ccccc1)c1ccc(-c2ccccc2Cl)o1,i,i,-4.6,i,i,i,i,i,i
C=CCN1C(=O)c2ccc(C(=O)N(C)CC(=O)Nc3c(C)cccc3C)cc2C1=O,i,i,i,i,i,nt,nt,nt,nt
CC(NC(=S)NC1CCCCC1)c1ccc(C(C)(C)C)cc1 (stereo not drawn),i,i,-6.82,i,i,50.9%,i,i,i
Cc1ccc(C(=O)NCc2ccccn2)cc1NC1=NC2CS(=O)(=O)CC2S1 (stereo not drawn),i,i,i,i,i,nt,nt,nt,nt
Cc1[nH][nH]c(=O)c1C(c1ccc(-c2ccc(Cl)c(Cl)c2)o1)c1c(C)[nH][nH]c1=O,i,i,i,i,i,nt,nt,nt,nt
CCOc1ccc(N(CC(=O)NC2CC2)S(=O)(=O)c2ccc(C)cc2)cc1,i,i,i,i,i,nt,nt,nt,nt
CCC(C)N(C(=O)CSc1nnc(-c2ccco2)n1C)C1CCS(=O)(=O)C1 (stereo not drawn),i,i,i,i,i,nt,nt,nt,nt
Cc1nn(C)c(Cl)c1CN1CCN(C2CCCC2)C(CCO)C1 (stereo not drawn),i,i,-11,i,i,i,i,i,i
SMILES,RGS4 pot,RGS4 block,MrgX1 antag,MrgX1 allo act,MrgX1 agonist,MrgX1 antag conf,HEK293 Ca flux,HEK293 Ca counter,HEK293 Ca cntr2
Cc1cccc(Cn2cc(/C=C/[N+](=O)[O-])c3ccccc32)c1,i,i,i,i,i,nt,nt,nt,nt
CCCCN(C)CCCNC(=O)CN1C(=O)COc2ccc(S(=O)(=O)N3CCOCC3)cc21,i,i,i,i,i,nt,nt,nt,nt
CSc1nc2sc3c(c2c(=O)n1C1CCCCC1)CCN(C)C3,i,i,i,i,i,nt,nt,nt,nt
COc1ccc(CCNC(=O)CNCC(c2ccccc2)N(C)C)cc1OC (stereo not drawn),i,i,i,i,i,nt,nt,nt,nt
CC1CC(C)CN(CCCNC(=O)Cn2ncc3c(=O)oc4ccccc4c32)C1 (stereo not drawn),i,i,i,i,i,nt,nt,nt,nt
O=C(CN1C(=O)NC2(CCCC2)C1=O)OCc1c(F)cccc1Cl,i,i,i,i,i,nt,nt,nt,nt
Cc1ccc2ncc(S(=O)(=O)c3ccccc3)c(N3CCCCC3C)c2c1 (stereo not drawn),i,i,i,i,i,nt,nt,nt,nt
CCc1nnc(NS(=O)(=O)c2ccc(NC(=S)NC(=O)/C=C/c3ccccc3)cc2)s1,i,i,i,i,i,nt,nt,nt,nt
Nc1nc(N2CCN(c3ccccc3)CC2)n[nH]1,i,i,-5.66,i,i,i,i,i,i
CCOC(=O)c1c(NC(=O)CSc2nnc(-c3ccccc3)n2CC)sc(C(C)=O)c1C,i,i,i,i,i,nt,nt,nt,nt
CCSc1ccc2cc(OC)ccc2[n+]1CC,i,i,i,i,i,nt,nt,nt,nt
CC(C)(C)c1cc(NS(=O)(=O)c2cccs2)no1,i,i,i,i,i,nt,nt,nt,nt
COc1ccc([N+](=O)[O-])cc1C(=O)NCCOc1ccc(Cl)cc1,i,i,i,i,i,nt,nt,nt,nt
CC(C)Cc1nnc(NC(=O)CCC(=O)NC2CCCc3ccccc32)s1 (stereo not drawn),i,i,-5.18,i,i,i,i,i,i
COc1ccc(OC)c(C(C)NC(=O)Nc2cccc(C(C)=O)c2)c1 (stereo not drawn),i,i,-10.2,i,i,i,i,i,i
C/C(=N\NC(=O)c1nnn(-c2nonc2N)c1CN1CCc2ccccc21)c1ccccc1O,i,i,i,i,i,nt,nt,nt,nt
CCOC(=O)N1CCN(c2c(Nc3ccc4c(c3)OCCO4)c(=O)c2=O)CC1,i,i,-6.78,i,i,i,i,i,i
CCCCOC(=O)C(NC(=O)c1ccccc1)=C(C)C,i,i,i,i,i,nt,nt,nt,nt
O=C1CC(C(=O)Nc2nccs2)C(c2ccccc2)O1 (stereo not drawn),i,i,-6.3,i,i,i,i,i,i
